Publication PMC6605687 (The Journal of General Physiology, 2019)
Numbering of substitutions follows the chain as printed.

Legend:
Assay type in all cases: cell-based
rP2X2 Lys71Arg = molecular target: T1, rP2X2 Lys71Arg (Rattus norvegicus, UniProt P49653, K71R); experiment: Two-electrode voltage clamp, oocytes expressing rP2X2 Lys71Arg
T1 sequence (P49653 1-472 K71R): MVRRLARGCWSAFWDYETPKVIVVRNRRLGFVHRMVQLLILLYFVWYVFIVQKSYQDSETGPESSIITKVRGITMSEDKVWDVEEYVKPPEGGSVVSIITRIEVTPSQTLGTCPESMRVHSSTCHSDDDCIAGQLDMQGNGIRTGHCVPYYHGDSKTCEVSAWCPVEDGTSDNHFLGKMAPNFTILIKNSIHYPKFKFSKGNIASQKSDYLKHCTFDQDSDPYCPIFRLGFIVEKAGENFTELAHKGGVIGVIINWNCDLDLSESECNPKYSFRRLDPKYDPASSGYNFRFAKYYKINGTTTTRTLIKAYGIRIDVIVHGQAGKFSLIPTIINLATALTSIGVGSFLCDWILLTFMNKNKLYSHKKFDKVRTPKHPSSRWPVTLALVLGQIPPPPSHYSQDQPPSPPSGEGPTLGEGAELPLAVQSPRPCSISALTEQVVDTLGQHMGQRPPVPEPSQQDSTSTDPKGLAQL
Procedure, shortened: (§1)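 Mutations were made by site-directed mutagenesis. Xenopus oocytes were injected with rP2X2 mRNA and incubated in L-15 at 18°C. Two-electrode voltage clamp was done 1–2 days later at −40 mV under ND96 perfusion (pH 7.4). ATP concentration-response currents were normalised and fitted to a one-component Hill equation for EC50 and Hill coefficient. Results are mean ± SEM, tested by one-way ANOVA with Dunnett's test against WT.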

rP2X2 Ile185Vah = molecular target: T2, rP2X2 Ile185Vah (Rattus norvegicus, UniProt P49653); experiment: Two-electrode voltage clamp, oocytes expressing rP2X2 Ile185Vah
T2 sequence (P49653 1-472): T1 sequence (P49653 1-472 K71R) with R71K
Procedure, shortened: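 The backbone ester was introduced by nonsense suppression. TAG-mutant rP2X2 mRNA was co-injected into Xenopus oocytes with tRNA enzymatically aminoacylated with 2-hydroxyisovaleric acid. Uncharged tRNA co-injection served as the negative control. After incubation at 18°C, two-electrode voltage clamp was done at −40 mV in ND96 (pH 7.4). ATP concentration-response data were normalised and Hill-fitted for EC50 and nH, given as mean ± SEM.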

rP2X2 Thr184Ser = molecular target: T3, rP2X2 Thr184Ser (Rattus norvegicus, UniProt P49653, T184S); experiment: Two-electrode voltage clamp, oocytes expressing rP2X2 Thr184Ser
T3 sequence (P49653 1-472 T184S): T1 sequence (P49653 1-472 K71R) with R71K, T184S
Procedure, shortened: as §1

[1] = molecular target: T4, rat P2X2 receptor (rP2X2R) WT (Rattus norvegicus, UniProt P49653)
T4 sequence (P49653 1-472): T1 sequence (P49653 1-472 K71R) with R71K
Procedure, shortened: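 Collagenase-digested Xenopus oocytes were injected with WT rP2X2 mRNA (30 ng) and kept in L-15 at 18°C. Two-electrode voltage clamp was done 1–2 days later at −40 mV in ND96 (pH 7.4). Agonists were freshly dissolved in ND96 at pH 7.4. Responses were normalised to 1 mM ATP current in the same cell, and Hill fits gave EC50 and nH. Relative efficacy is the agonist maximal current versus 1 mM ATP. Results are mean ± SEM, compared by one-way ANOVA with Dunnett's test.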

rP2X2 Lys308Gln = molecular target: T5, rP2X2 Lys308Gln (Rattus norvegicus, UniProt P49653, K308Q); experiment: Two-electrode voltage clamp, oocytes expressing rP2X2 Lys308Gln
T5 sequence (P49653 1-472 K308Q): T1 sequence (P49653 1-472 K71R) with R71K, K308Q
Procedure, shortened: as §1

EC50 (rP2X2 Lys71Arg): 370 ± 40 µM
Fold increase in EC50 (decrease in sensitivity), Ile185Vah versus Ile185Val (rP2X2 Ile185Vah; Ile185Vah compared with Ile185Val): 20 fold
EC50 (rP2X2 Ile185Vah; Ile185Vah, mean ± SEM): 460 ± 20 µM
EC50 (rP2X2 Thr184Ser): 26 ± 3 µM
Sensitivity to agonist (in words) (rP2X2 Thr184Ser; Thr184Ser compared with WT): WT-like sensitivity
EC50 [1]: 32 ± 4 µM
EC50 (rP2X2 Lys308Gln): 5800 µM
Compound: Nc1ncnc2c1ncn2[C@@H]1O[C@H](COP(=O)(O)OP(=O)(O)OP(=O)(O)O)[C@@H](O)[C@H]1O [ATP, Adenosine 5′-triphosphate]
